# What was measured:
# Format in all cases: functional
# [1] = Growth inhibition of human OVCAR8 cells; conditions: OVCAR-8
# Outline: (§1)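 NCI 60-human-cancer-cell-line panel, five-dose screen after a preliminary screen. GI50 is the molar concentration giving 50% growth inhibition.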
# [2] = Growth inhibition of human OVCAR4 cells; conditions: OVCAR-4; outline: as §1
# [3] = Growth inhibition of human OVCAR3 cells; conditions: OVCAR-3; outline: as §1
# [4] = system: SK-MEL-5; assay: Growth inhibition of human SK-MEL-5 cells; outline: as §1
# [5] = system: SK-MEL-2; assay: Growth inhibition of human SK-MEL-2 cells; outline: as §1
# [6] = system: SK-MEL-28; assay: Growth inhibition of human SK-MEL-28 cells; outline: as §1
# [7] = system: M14; assay: Growth inhibition of human M14 cells; outline: as §1
# [8] = system: MDA-MB-435; assay: Growth inhibition of human MDA-MB-435 cells; outline: as §1
# [9] = system: Malme-3M; assay: Growth inhibition of human MALME-3M cells; outline: as §1
# [10] = system: U-251; assay: Growth inhibition of human U251 cells
# Outline: (§2)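 NCI 60-cell-line panel, five-dose screen; GI50 is the molar concentration giving 50% growth inhibition.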
# [11] = Growth inhibition of human LOXIMVI cells; conditions: LOX IMVI; outline: as §1
# [12] = system: SNB-75; assay: Growth inhibition of human SNB75 cells; outline: as §2
# [13] = system: SNB-19; assay: Growth inhibition of human SNB19 cells; outline: as §2
# [14] = Growth inhibition of human SF539 cells; conditions: SF-539; outline: as §1
# [15] = Growth inhibition of human SF295 cells; conditions: SF-295; outline: as §1
# [16] = system: SW-620; assay: Growth inhibition of human SW620 cells; outline: as §2
# [17] = system: SF-268; assay: Growth inhibition of human SF268 cells; outline: as §1
# [18] = system: HT-29; assay: Growth inhibition of human HT-29 cells; outline: as §1
# [19] = system: KM12; assay: Growth inhibition of human KM12 cells; outline: as §1
# [20] = Growth inhibition of human HCT15 cells; conditions: HCT-15; outline: as §1
# [21] = Growth inhibition of human HCC2998 cells; conditions: HCC 2998; outline: as §1
# [22] = system: HCT-116; assay: Growth inhibition of human HCT116 cells; outline: as §1
# [23] = system: COLO 205; assay: Growth inhibition of human COLO205 cells; outline: as §1
# [24] = system: NCI-H460; assay: Growth inhibition of human NCI-H460 cells; outline: as §1
# [25] = system: NCI-H522; assay: Growth inhibition of human NCI-H522 cells; outline: as §1
# [26] = system: NCI-H322M; assay: Growth inhibition of human NCI-H322M cells; outline: as §1
# [27] = system: NCI-H226; assay: Growth inhibition of human NCI-H226 cells; outline: as §1
# [28] = system: NCI-H23; assay: Growth inhibition of human NCI-H23 cells; outline: as §1
# [29] = Growth inhibition of human HOP92 cells; conditions: HOP-92; outline: as §1
# [30] = Growth inhibition of human EKVX cells; outline: as §1
# [31] = system: HOP-62; assay: Growth inhibition of human HOP62 cells; outline: as §1
# [32] = system: SR; assay: Growth inhibition of human SR cells; outline: as §2
# [33] = system: A549; assay: Growth inhibition of human A549 cells; outline: as §1
# [34] = system: RPMI-8226; assay: Growth inhibition of human RPMI8226 cells; outline: as §1
smiles,measurement,setting,value
COc1cc(/C(C#N)=C/c2cc3ccccc3s2)cc(OC)c1OC,GI50,[1],23.5 nM
same,GI50,[2],> 100 nM
same,GI50,[3],23 nM
same,GI50,[4],34.4 nM
same,GI50,[5],41.6 nM
same,GI50,[6],> 100 nM
same,GI50,[7],37.9 nM
same,GI50,[8],23.5 nM
same,GI50,[9],23.3 nM
same,GI50,[10],50 nM
same,GI50,[11],48.7 nM
same,GI50,[12],41.5 nM
same,GI50,[13],44 nM
same,GI50,[14],24.8 nM
same,GI50,[15],33.7 nM
same,GI50,[16],40.8 nM
same,GI50,[17],46.7 nM
same,GI50,[18],31.9 nM
same,GI50,[19],22.2 nM
same,GI50,[20],46.1 nM
same,GI50,[21],16.3 nM
same,GI50,[22],49.4 nM
same,GI50,[23],46.9 nM
same,GI50,[24],35.9 nM
same,GI50,[25],29.7 nM
same,GI50,[26],51.7 nM
same,GI50,[27],> 100 nM
same,GI50,[28],52.3 nM
same,GI50,[29],17.9 nM
same,GI50,[30],52.1 nM
same,GI50,[31],98.9 nM
same,GI50,[32],46.6 nM
same,GI50,[33],41.2 nM
same,GI50,[34],28.6 nM
